An excerpt weighted towards active compounds, which were near 2.4% of everything screened.
CSN inh: inhibitors of human CSN-mediated cullin deneddylation; inhibition, % at 12.5 µM; 360,000 tested, 0.38% active; Q92905; Purified CSN, SCF-Nedd8-OG deneddylation, fluorescence polarization;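 active = pattern-corrected inhibition above about 35%, with an unprinted fluorescence ratio check between 0.5 and 1.5, limit read from the data, passing the limit was not always enough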;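 also: 0% = enzyme with substrate and 100% = substrate without enzyme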
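assay system = purified human Csn5 enzyme expressed in HEK293T cells | amount = 0.24 nM enzyme | buffer or medium = Tris/NaCl/DTT buffer, pH 7.5 | reagent = 10 nM SCFSkp2-Nedd8OG | compound = one concentration, 12.5 µM, 0.25% DMSO | times = 90 min reaction at room temperature | signal = FP | read-out basis = % inhibition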
Neddylation inh: inhibitors of human cullin neddylation. AID 651699. P61081+Q13564. 360,000 tested, 0.58% active. TR-FRET cullin neddylation, biochemical. inhibition, % at 25 µM; in the data active = inhibition above about 36%
HNF4A DNA FP: change in binding of human HNF4 alpha to DNA; P41235; HNF4a-FITC DNA binding, fluorescence polarization, 1 h; activity change, % at 10 µM; 360,000 tested, 0.3% active; AID 1224865; in the data active = activity change above about 30%, passing the limit was not always enough
Rin1-Abl PPI inh: human Rin1-Abl interaction inhibition; TR-FRET Rin1/Abl binding, biochemical; AID 588664; inhibition, % at 7.35 µM; 360,000 tested, 0.4% active; in the data active = inhibition above about 5%, passing the limit was not always enough
Rpn11 inh: Rpn11 (human) deubiquitinase inhibition | inhibition, % at 20 µM | human 26S proteasome, Ub4-pepOG fluorescence polarization; 20S core pre-blocked with epoxomicin | 360,000 tested, 0.59% active | O00487;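 active = inhibition at 20 µM, scaled to each plate's controls, above about 33%, limit read from the data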
Target sequence (O00487 whole entry, looked up): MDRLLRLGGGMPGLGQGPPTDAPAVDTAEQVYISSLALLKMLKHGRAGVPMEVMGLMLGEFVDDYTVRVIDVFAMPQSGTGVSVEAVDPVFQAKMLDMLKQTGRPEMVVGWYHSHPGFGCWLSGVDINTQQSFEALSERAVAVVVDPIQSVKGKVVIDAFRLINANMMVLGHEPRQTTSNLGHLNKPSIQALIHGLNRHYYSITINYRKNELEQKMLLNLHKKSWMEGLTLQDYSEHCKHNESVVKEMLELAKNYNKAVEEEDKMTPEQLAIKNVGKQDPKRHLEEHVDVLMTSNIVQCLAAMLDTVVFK
TPT1 inhibitor: blocks Candida albicans tRNA 2'-phosphotransferase. recombinant caTPT1, FP RNA substrate dephosphorylation. inhibition, % at 5 µM. 300,000 tested, 0.81% active. AID 1962;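 active = inhibition above the mean of all tested compounds plus 3 SD, set per screening campaign, cut at about 24% in these data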;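 also: plate controls were DMSO alone for no effect and ferristatin control at 100 nM for full effect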
Neddyl conf: confirmation of human cullin neddylation inhibitors | shares compounds with Neddylation inh | TR-FRET cullin neddylation biochemical assay | 1,800 tested, 13% active | calls only at 25 µM; in the data active = inhibition above about 40%;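 also: neddylation substrate is the cullin 1 ring ligase complex with SKP2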
Starred values were filed as active, the others as inactive; i = inactive; / = no result shown; + = active, no number.

SMILES	CSN inh	Neddylation inh	HNF4A DNA FP	Rin1-Abl PPI inh	Rpn11 inh	TPT1 inhibitor	Neddyl conf
COc1ccc(-c2cc(-c3ccco3)[nH]c(=O)c2C#N)cc1	14	54*	-2	-4	4	6	i
CC(OC(=O)c1snc(C(=O)NC2CCCCC2)c1N)C(=O)NC(C)(C)C (stereo not drawn)	-1	40*	-1	2	0	-5	+
CCN(CC)CCCNc1nc(C)cc(COC)c1C#N	-2	43*	0	-2	-1	-1	i
Cn1nc(C(F)(F)F)c(-c2cccc(C(F)(F)F)c2)c1NC(=O)c1ccco1	4	43*	0	1	-2	-2	i
COc1ccccc1N(C(=O)c1snc(C(N)=O)c1N)C(C(=O)NC1CCCC1)c1ccco1 (stereo not drawn)	9	43*	-1	0	5	-2	+
CC(C)n1nc(C(=O)Nc2ccc3c(c2)OCO3)c2ccccc2c1=O	-1	-13	-2	3	-5	/	/
Cc1cc(=O)oc2cc(OCC3CC(c4ccc(Br)cc4)=NO3)ccc12 (stereo not drawn)	4	-115	-2	-1	4	-3	/
O=C(Nc1cc(S(=O)(=O)N2CCCCC2)ccc1O)c1ccccc1NS(=O)(=O)c1ccc(F)c(F)c1	-13	51*	-2	-1	-21	-3	i
N#Cc1ccc(-c2ccc(F)cc2)nc1SCC(=O)Nc1sc2c(c1C#N)CCC2	8	-244	6	2	16	26*	/
Cc1ccc(N2C(=NC(=O)c3ccccc3)SC3CS(=O)(=O)CC32)cc1 (stereo not drawn)	3	-101	-4	0	1	2	/
Cc1ccc(-n2cc(C(=O)c3ccc(N4CCN(C)CC4)cc3)nn2)cc1Cl	-1	4	105*	3	7	2	/
Cc1cc(C)c2c(N)c(C(=O)N/N=C/c3cccnc3)sc2n1	7	2	-1	-6	-15	15	/
CSc1ncccc1C(=O)OCC(=O)Nc1cccc(S(=O)(=O)N2CCOCC2)c1	1	-26	2	2	0	/	/
O=C(Nc1cccc(/C=C/c2ccccn2)c1)c1cc(Cl)ccn1	2	9	6	-3	19	5	/
Cc1ccc(OCC(=O)NCCCNC(=O)c2ccncc2)cc1	-2	0	4	-2	2	1	/
CN(C)/C=N/c1cc(=O)[nH]c(=O)n1C	0	-13	0	-2	0	1	/
CC1CC(C)CN(CCCNC(=O)c2cc3c(=O)[nH]c4ccccc4c3n2C)C1 (stereo not drawn)	4	42*	4	1	3	-4	i
Cc1ccccc1-c1cc2nc(C)c(Cl)c(=O)n2[nH]1	2	50*	-4	0	0	1	i
CC(=O)Nc1nonc1-c1nc2ccccc2n1CCC#N	4	45*	-3	-1	10	3	i
Cc1nc2ccc(-c3nc4ccccc4[nH]3)cc2[nH]1	1	47*	0	0	-4	-1	i
COc1ccc(-c2cc3ccc(OCc4nn[nH]n4)cc3oc2=O)cc1OC	-6	58*	-2	0	2	-3	+
COc1cccc(C(=O)N2CCN(c3ccc(N4CCOCC4)nn3)CC2)c1	2	61*	2	3	-5	4	/
COc1ccc(/C=N/NC(=O)c2ccc(C)cc2)cc1CN1CCN(c2ccc(F)cc2)CC1	4	11	0	-1	7	-1	/
CC(=O)Nc1ccc2c(O)cc(S(=O)(=O)O)cc2c1	0	-6	-15	3	-4	/	/
COc1ccc2[nH]c3c4c(ccc3c2c1)C(=O)C=CC4=O	5	/	46*	1	36	/	/
SMILES	CSN inh	Neddylation inh	HNF4A DNA FP	Rin1-Abl PPI inh	Rpn11 inh	TPT1 inhibitor	Neddyl conf
Cc1cccc(NC(=O)CCNC(=O)c2ccco2)c1	4	11	1	5	4	-1	/
O=C(Nc1ccc(S(=O)(=O)N2CCOCC2)cc1)c1ccc(=O)[nH]c1	/	/	/	/	/	0	/
NC1=NC(=O)/C(=C\c2ccc(O)c([N+](=O)[O-])c2)S1	-14	-42	1	-6	-3	-1	/
Oc1ccc(N=Cc2ccc(O)c(O)c2)cc1	12	-19	-2	9	7	2	/
COc1ccc(CCNC(=O)c2nnn(CC(=O)Nc3ccc(C)cc3C)c2N)cc1OC	34	-7	-1	0	3	1	/
CC(C)C(NC(=O)c1ccccc1)C(=O)N1CCCCCC1 (stereo not drawn)	5	-6	1	1	-5	0	/
CC1(C(=O)Nc2ccc3[nH]ncc3c2)CCN1C(=O)C1(c2ccccc2)CC1 (stereo not drawn)	1	0	-3	2	7	/	/
CC1=C(C(=O)OC(C)C)C(c2cccnc2)C2=C(CCCC2=O)N1 (stereo not drawn)	-1	/	2	-2	-5	-1	/
Nn1c(SCc2ccccc2F)nnc1-c1ccccn1	0	1	6	2	-3	0	/
COc1ccc2ccc(=O)oc2c1CC(=O)C(C)C	3	44*	5	2	-1	/	i
Cn1ccc2c(-c3cncc4ccccc34)cc3c(c21)C1CCC3O1 (stereo not drawn)	-5	46*	6	7	2	/	+
COC(=O)c1c(C(=O)OC)c2cc(C(=O)c3ccccc3)ccn2c1Cl	-1	48*	3	-2	7	-3	i
CC1CCc2c(sc(N)c2C(N)=O)C1 (stereo not drawn)	11	40*	5	4	17	8	i
CCOC(=O)C1CCN(c2nc3ccccc3nc2C(C#N)C(=O)OC(C)C)CC1 (stereo not drawn)	45*	/	79	0	/	1	/
O=C1NC[C@H](c2ccccc2)N(CCc2cccc3ccccc23)C1=O	6	-6	3	0	-3	0	/
O=C1/C(=C/c2ccc([N+](=O)[O-])cc2)C=C(c2ccccc2)N1c1ccc(O)cc1	1	-9	-3	-1	11	4	/
O=C1OCc2nc3cc4c(cc3c(-c3ccc(F)cc3)c21)OCO4	6	52*	4	-2	0	2	i
CCN1C(=O)c2cccc3c(S(=O)(=O)NCc4ccco4)ccc1c23	4	51*	0	-6	-4	-2	i
N#C/C(=C\c1ccc(-c2ccc(F)cc2)o1)C(=O)Nc1nc(-c2cccs2)cs1	-14	-11	-5	-1	-11	-2	/
